Legend:
Heat shock protein HSP90 [1] = molecular target: T1, Heat shock protein HSP90 (Homo sapiens, UniProt P07900+P08238); experiment: Inhibition of HSP90 ATPase activity (unknown origin); assay type: protein assay
HCT-116 = experiment: Cytotoxicity against human HCT116 cells assessed as cell growth inhibition; assay type: functional, cell-based
Heat shock protein HSP90 [2] = molecular target: T1, Heat shock protein HSP90; experiment: Inhibition of HSP90 (unknown origin) assessed as HER2 degradation by cell-based assay
A2780 [3] = experiment: Cytotoxicity against human A2780 cells assessed as cell growth inhibition; assay type: functional, cell-based
A2780 [4] = experiment: Antitumor activity against human A2780 cells xenografted in BALB/c nu/nu mouse assessed as tumor growth inhibition at 50 mg/kg, iv administered 3 times a week for 2 weeks starting from 5 to 6 days post tumor inoculation relative to control; assay type: functional; conditions: read-out: TGI
Outline: (§1)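 Human A2780 ovarian adenocarcinoma cells were cultured and implanted into BALB/c-nu/nude mice, n = 6 per group. Tumor size and volume were measured 5 or 6 days later. Compounds were suspended in 1% carboxymethyl cellulose and given intravenously. Deaths and body weight were monitored. Tumor growth inhibition = [1 − (mean treated tumor volume)/(mean control tumor volume)] × 100%.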

[5] = Toxicity in BALB/c nu/nu mouse xenografted with human A2780 cells assessed as mouse death at 50 mg/kg, iv administered 3 times a week for 2 weeks starting from 5 to 6 days post tumor inoculation; assay type: organism-based; conditions: in vivo; outline: as §1
[6] = Toxicity in BALB/c nu/nu mouse xenografted with human A2780 cells assessed as effect on body weight at 50 mg/kg, iv administered 3 times a week for 2 weeks starting from 5 to 6 days post tumor inoculation; assay type: organism-based; conditions: in vivo; outline: as §1

| SMILES | IC50 (Heat shock protein HSP90 [1]) [nM] | IC50 (HCT-116) [nM] | IC50 (Heat shock protein HSP90 [2]) [nM] | IC50 (A2780 [3]) [nM] | inhibition in vivo at 50 mg/kg (A2780 [4]) [%] | Activity [5] | Activity [6] |
| --- | --- | --- | --- | --- | --- | --- | --- |
| CCNC(=O)c1noc(-c2cc(C(C)C)c(O)cc2O)c1-c1cc(COCC(=O)OC)no1 | 443 | 262 | – | – | – | – | – |
| CCNC(=O)c1noc(-c2cc(C(C)C)c(O)cc2O)c1-c1cc(CN)no1 | 674 | 84 | 171 | – | – | – | – |
| CCNC(=O)c1noc(-c2cc(C(C)C)c(O)cc2O)c1-c1cc(CN2CCOCC2)no1 | 595 | 28 | 50 | – | – | – | – |
| CCNC(=O)c1noc(-c2cc(C(C)C)c(O)cc2O)c1-c1cnn(CC)c1 | 532 | 26 | 13 | 30 | – | – | – |
| CCNC(=O)c1noc(-c2cc(C(C)C)c(O)cc2O)c1-c1cnn(C(C)C)c1 | 542 | 21 | 19 | 21 | – | – | – |
| CCCNCc1cc(-c2c(C(=O)NCC)noc2-c2cc(C(C)C)c(O)cc2O)on1 | 465 | 117 | 24 | – | – | – | – |
| CCNC(=O)c1noc(-c2cc(C(C)C)c(O)cc2O)c1-c1cc(CN2CCN(C)CC2)no1 | 572 | 340 | – | – | – | – | – |
| CCNC(=O)c1noc(-c2cc(C(C)C)c(O)cc2O)c1-c1cc(C(N)=O)no1 | 657 | 79 | 52 | 15 | – | – | – |
| CCNC(=O)c1noc(-c2cc(C(C)C)c(O)cc2O)c1-c1cc(CN2CCCCC2)no1 | 752 | 93 | 62 | 62 | – | – | – |
| CCNC(=O)c1noc(-c2cc(C(C)C)c(O)cc2O)c1-c1cc(CN(C)C)no1 | 490 | 92 | 33 | 31 | – | – | – |
| CCNC(=O)c1noc(-c2cc(C(C)C)c(O)cc2O)c1-c1cc(COS(C)(=O)=O)no1 | 476 | 400 | – | – | – | – | – |
| CCNC(=O)c1noc(-c2cc(C(C)C)c(O)cc2O)c1-c1cc(CNCCO)no1 | 975 | 111 | – | – | – | – | – |
| CCNC(=O)c1noc(-c2cc(C(C)C)c(O)cc2O)c1-c1cc(CNC(C)=O)no1 | 500 | 167 | 71 | – | – | – | – |
| CCNC(=O)c1noc(-c2cc(C(C)C)c(O)cc2O)c1-c1cc(CN2CCCC2)no1 | 686 | 51 | 38 | 55 | – | – | – |
| CCNC(=O)c1noc(-c2cc(C(C)C)c(O)cc2O)c1-c1cc(CC#N)no1 | 470 | 79 | – | – | – | – | – |
| CCNC(=O)c1noc(-c2cc(C(C)C)c(O)cc2O)c1-c1cc(CF)no1 | 410 | 63 | 27 | 28 | – | – | – |
| CCCN(CCC)Cc1cc(-c2c(C(=O)NCC)noc2-c2cc(C(C)C)c(O)cc2O)on1 | 413 | 183 | 117 | – | – | – | – |
| CCNC(=O)c1noc(-c2cc(C(C)C)c(O)cc2O)c1-c1cc(C(=O)NC)no1 | 489 | 124 | 24 | 100 | – | – | – |
| CCNC(=O)c1noc(-c2cc(C(C)C)c(O)cc2O)c1-c1ccn(C(C)C)n1 | 543 | 19 | 14 | 45 | 49.8 | Non-Toxic | Non-Toxic |

| SMILES | IC50 (Heat shock protein HSP90 [1]) [nM] | IC50 (HCT-116) [nM] | IC50 (Heat shock protein HSP90 [2]) [nM] | IC50 (A2780 [3]) [nM] | inhibition in vivo at 50 mg/kg (A2780 [4]) [%] | Activity [5] | Activity [6] |
| --- | --- | --- | --- | --- | --- | --- | --- |
| CCNC(=O)c1noc(-c2cc(C(C)C)c(O)cc2O)c1-c1cc[nH]n1 | 524 | 36 | 45 | 33 | 46.4 | Non-Toxic | Non-Toxic |
| CCNC(=O)c1noc(-c2cc(C(C)C)c(O)cc2O)c1-c1cc(CNC)no1 | 436 | 164 | – | – | – | – | – |
| CCNC(=O)c1noc(-c2cc(C(C)C)c(O)cc2O)c1-c1cc(CNC(C)C)no1 | 521 | 109 | 18 | 38 | – | – | – |
| CCNC(=O)c1noc(-c2cc(C(C)C)c(O)cc2O)c1-c1cc(C(=O)N2CCSCC2)no1 | 566 | – | – | 207 | – | – | – |
| CCNCc1cc(-c2c(C(=O)NCC)noc2-c2cc(C(C)C)c(O)cc2O)on1 | 475 | 45 | 23 | 45 | 40.3 | Non-Toxic | Non-Toxic |
| CCNC(=O)c1noc(-c2cc(C(C)C)c(O)cc2O)c1-c1ccn(C)n1 | 522 | 16 | 16 | 12 | – | – | – |
| CCNC(=O)c1noc(-c2cc(C(C)C)c(O)cc2O)c1-c1cnn(C)c1 | 482 | 41 | 19 | 20 | – | – | – |
| CCNC(=O)c1noc(-c2cc(C(C)C)c(O)cc2O)c1-c1ccn(CC)n1 | 553 | 25 | 12 | 13 | – | – | – |
| CCNC(=O)c1noc(-c2cc(C(C)C)c(O)cc2O)c1-c1cc(C(=O)N2CCOCC2)no1 | 583 | 60 | 52 | 85 | – | – | – |
| CCNC(=O)c1noc(-c2cc(C(C)C)c(O)cc2O)c1-c1cc(CNC(=O)CC)no1 | 382 | 78 | 50 | – | – | – | – |
| CCNC(=O)c1noc(-c2cc(C(C)C)c(O)cc2O)c1-c1cc(COCC(N)=O)no1 | 452 | 97 | 50 | – | – | – | – |
| CCNC(=O)c1noc(-c2cc(C(C)C)c(O)cc2O)c1-c1cc(COCC(=O)O)no1 | 1280 | – | – | – | – | – | – |
| CCNC(=O)c1noc(-c2cc(C(C)C)c(O)cc2O)c1-c1cc(C(=O)O)no1 | 1870 | – | – | 20000 | – | – | – |
| CCNC(=O)c1noc(-c2cc(C(C)C)c(O)cc2O)c1-c1cc(C(=O)OCC)no1 | 447 | – | – | 9000 | – | – | – |
| CCCn1ccc(-c2c(C(=O)NCC)noc2-c2cc(C(C)C)c(O)cc2O)n1 | 584 | 49 | 24 | 27 | – | – | – |
| CCNC(=O)c1noc(-c2cc(C(C)C)c(O)cc2O)c1-c1cc(CN2CCSCC2)no1 | 440 | 67 | 38 | 64 | – | – | – |
| C=CCNCc1cc(-c2c(C(=O)NCC)noc2-c2cc(C(C)C)c(O)cc2O)on1 | 435 | – | 67 | – | – | – | – |
| CCNC(=O)c1noc(-c2cc(C(C)C)c(O)cc2O)c1-c1cc(CN(CC)CC)no1 | 468 | 38 | 52 | 78 | 12.8 | Non-Toxic | Non-Toxic |

— ChEMBL document CHEMBL4627371, “Discovery of novel heat shock protein (Hsp90) inhibitors based on luminespib with potent antitumor activity” (Bioorg Med Chem Lett, 2020)
